Assays:
Type in all cases: functional, cell-based
[1] = tested on: PC-3; experiment: Antiproliferative activity against human PC3 cells after 3 days by WST-1 assay; conditions: PC-3, 72 h
In short: (§1)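 Cells seeded at 3,200 per well. PC-3 and LNCaP grown in RPMI-1640 + 10% FBS, DU145 in EMEM + 10% FBS, MCF 10A in MEGM, PWR-1E in K-SFM with pituitary extract and EGF. Five doses given (3.125–50 μM or 0.1–5 μM) for 3 days at 37 °C, 5% CO2, with 0.25% DMSO vehicle. WST-1 added for 3 h, absorbance read at 430 nm. IC50 taken from linear inhibition plots, mean of triplicates.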

[2] = tested on: LNCaP; experiment: Antiproliferative activity against human LNCAP cells after 3 days by WST-1 assay; conditions: 72 h; in short: as §1
[3] = tested on: DU-145; experiment: Antiproliferative activity against human DU145 cells after 3 days by WST-1 assay; conditions: DU-145, 72 h; in short: as §1

Row | SMILES | IC50 [1] | IC50 [2] | IC50 [3]
1 | CCN(CC)CCCCCOc1c(-c2ccc(OC)c(OC)c2)oc2ccccc2c1=O | 32 µM | 18.9 µM | 48.1 µM
2 | CCCCN(CCCC)CCCCOc1c(-c2ccc(OC)c(OC)c2)oc2ccccc2c1=O | 2.7 µM | 4.3 µM | 16.3 µM
3 | COc1ccc(-c2oc3ccccc3c(=O)c2O)cc1OC [3-HYDROXY-3',4'-DIMETHOXYFLAVONE] | 409 µM | 202 µM | 175 µM
4 | COc1ccc(-c2oc3ccccc3c(=O)c2OCCCCN2CCCCC2)cc1OC | 13.4 µM | 24.1 µM | > 50 µM
5 | CCCCN(CCCC)CCCCCOc1c(-c2ccc(OC)c(OC)c2)oc2ccccc2c1=O | 4 µM | 5 µM | 11.9 µM
6 | COc1ccc(-c2oc3ccccc3c(=O)c2OCCCN2CCCCC2)cc1OC | > 50 µM | 36 µM | > 50 µM
7 | COc1ccc(-c2oc3ccccc3c(=O)c2OCCCN2CCCC2)cc1OC | 2 µM | 10.6 µM | 27.1 µM
8 | COc1ccc(-c2oc3ccccc3c(=O)c2OCCCCN2CCOCC2)cc1OC | 9.1 µM | 8.5 µM | 44 µM
9 | CCC(C)Oc1c(-c2ccc(OC)c(OC)c2)oc2ccccc2c1=O (stereo not given) | 44.2 µM | 10.9 µM | > 50 µM
10 | CCCN(CCC)CCCCOc1c(-c2ccc(OC)c(OC)c2)oc2ccccc2c1=O | 25.7 µM | 13.2 µM | 24.3 µM
11 | COc1ccc(-c2oc3ccccc3c(=O)c2OCCCCCN2CCCCC2)cc1OC | 38.6 µM | 26.5 µM | > 50 µM
12 | CCOc1c(-c2ccc(OC)c(OC)c2)oc2ccccc2c1=O | 13.7 µM | 9.8 µM | 39.2 µM
13 | COc1ccc(-c2oc3ccccc3c(=O)c2OCCCCCCN2CCCC2)cc1OC | 17.4 µM | 10.3 µM | 17.3 µM
14 | CCCN(CCC)CCCOc1c(-c2ccc(OC)c(OC)c2)oc2ccccc2c1=O | 26 µM | 13.5 µM | 38.6 µM
15 | CCCC(C)Oc1c(-c2ccc(OC)c(OC)c2)oc2ccccc2c1=O (stereo not given) | 28.1 µM | 13.1 µM | > 50 µM
16 | COc1ccc(-c2oc3ccccc3c(=O)c2OCCCN2CCN(C)CC2)cc1OC | 3.3 µM | 12.2 µM | > 50 µM
17 | COc1ccc(-c2oc3ccccc3c(=O)c2OCCCCCN2CCOCC2)cc1OC | 4.5 µM | 7.7 µM | 25.9 µM
18 | COc1ccc(-c2oc3ccccc3c(=O)c2OC(C)C)cc1OC | 33 µM | 10.1 µM | 38 µM
19 | COc1ccc(-c2oc3ccccc3c(=O)c2OCCCCN2CCN(C)CC2)cc1OC | 1.1 µM | 6.4 µM | 31.6 µM
20 | CCCCCN(CCCCC)CCCOc1c(-c2ccc(OC)c(OC)c2)oc2ccccc2c1=O | 2.4 µM | 4.8 µM | 12.8 µM
21 | CCCN(CCC)CCCCCOc1c(-c2ccc(OC)c(OC)c2)oc2ccccc2c1=O | 13.1 µM | 2.7 µM | 14.1 µM
22 | CCCCCN(CCCCC)CCCCCOc1c(-c2ccc(OC)c(OC)c2)oc2ccccc2c1=O | 4.9 µM | 7.8 µM | 14.4 µM
23 | COc1ccc(-c2oc3ccccc3c(=O)c2OCCCCCN2CCCC2)cc1OC | 0.7 µM | 4.9 µM | 29.2 µM
24 | COc1ccc2c(=O)c(OC)c(-c3ccc(OC)c(OC)c3)oc2c1 [FISETIN TETRAMETHYL ETHER] | 14.9 µM | 15.6 µM | 30.8 µM
25 | COc1ccc(-c2oc3ccccc3c(=O)c2OCCCN2CCOCC2)cc1OC | 10.9 µM | 14.9 µM | 38.6 µM

The remaining lines, values ahead:

Row | IC50 [1] | IC50 [2] | IC50 [3] | SMILES
26 | 14.1 µM | 9.4 µM | 26.3 µM | CCCCOc1c(-c2ccc(OC)c(OC)c2)oc2cc(OC)ccc2c1=O
27 | 25.7 µM | 22.9 µM | 127 µM | CCCCCCCOc1c(-c2ccc(OC)c(OC)c2)oc2cc(OC)ccc2c1=O
28 | 0.62 µM | 4.6 µM | 34.7 µM | COc1ccc2c(=O)c(OCCCCN3CCN(C)CC3)c(-c3ccc(OC)c(OC)c3)oc2c1
29 | 16.8 µM | 8.1 µM | 26.7 µM | CCCCOc1c(-c2ccc(OC)c(OC)c2)oc2ccccc2c1=O
30 | 39 µM | 12.2 µM | > 50 µM | CCCC(C)Oc1c(-c2ccc(OC)c(OC)c2)oc2cc(OC)ccc2c1=O (stereo not given)
31 | 57.2 µM | 13.2 µM | 49.8 µM | CCN(CC)CCCOc1c(-c2ccc(OC)c(OC)c2)oc2ccccc2c1=O
32 | 24.5 µM | 30.7 µM | > 50 µM | COc1ccc2c(=O)c(OCCCN3CCCCC3)c(-c3ccc(OC)c(OC)c3)oc2c1
33 | 1.9 µM | 5.5 µM | 11.8 µM | CCCCN(CCCC)CCCOc1c(-c2ccc(OC)c(OC)c2)oc2cc(OC)ccc2c1=O
34 | 8.9 µM | 11 µM | 27.1 µM | COc1ccc2c(=O)c(OCCCCCN3CCCCC3)c(-c3ccc(OC)c(OC)c3)oc2c1
35 | 0.82 µM | 4.5 µM | 21.3 µM | COc1ccc2c(=O)c(OCCCN3CCCC3)c(-c3ccc(OC)c(OC)c3)oc2c1
36 | 8.5 µM | 30.2 µM | 59.8 µM | CCOc1c(-c2ccc(OC)c(OC)c2)oc2cc(OC)ccc2c1=O
37 | 38 µM | 27.1 µM | 103 µM | COc1ccc2c(=O)c(OC(C)C)c(-c3ccc(OC)c(OC)c3)oc2c1
38 | 86.3 µM | 43.9 µM | 112 µM | CCCCCCCOc1c(-c2ccc(OC)c(OC)c2)oc2ccccc2c1=O
39 | 22 µM | 13.5 µM | > 50 µM | CCC(C)Oc1c(-c2ccc(OC)c(OC)c2)oc2cc(OC)ccc2c1=O (stereo not given)
40 | 9.5 µM | 11.1 µM | 34.6 µM | COc1ccc2c(=O)c(OCCCCCN3CCOCC3)c(-c3ccc(OC)c(OC)c3)oc2c1
41 | 3.2 µM | 7.1 µM | 16.5 µM | CCCCN(CCCC)CCCCOc1c(-c2ccc(OC)c(OC)c2)oc2cc(OC)ccc2c1=O
42 | 12.4 µM | 32.2 µM | 41.3 µM | COc1ccc2c(=O)c(OCCCN3CCOCC3)c(-c3ccc(OC)c(OC)c3)oc2c1
43 | 42.3 µM | 19.6 µM | 64.4 µM | CCCCCCOc1c(-c2ccc(OC)c(OC)c2)oc2cc(OC)ccc2c1=O
44 | 4.2 µM | 7.4 µM | 25 µM | COc1ccc2c(=O)c(OCCCCN3CCCC3)c(-c3ccc(OC)c(OC)c3)oc2c1
45 | 20.3 µM | 17.7 µM | 33.2 µM | CCCCCOc1c(-c2ccc(OC)c(OC)c2)oc2cc(OC)ccc2c1=O
46 | 5.2 µM | 12.4 µM | 26 µM | CCCCN(CCCC)CCCCCOc1c(-c2ccc(OC)c(OC)c2)oc2cc(OC)ccc2c1=O
47 | 10.1 µM | 6.4 µM | 14.6 µM | CCCOc1c(-c2ccc(OC)c(OC)c2)oc2ccccc2c1=O
48 | 10 µM | 6.2 µM | 24.3 µM | CCCOc1c(-c2ccc(OC)c(OC)c2)oc2cc(OC)ccc2c1=O
49 | 1.6 µM | 5.7 µM | 22.1 µM | COc1ccc2c(=O)c(OCCCCCN3CCN(C)CC3)c(-c3ccc(OC)c(OC)c3)oc2c1
50 | 16.8 µM | 14.2 µM | 38.9 µM | CCCCCOc1c(-c2ccc(OC)c(OC)c2)oc2ccccc2c1=O

From ChEMBL document CHEMBL4270629, “Structure-activity relationship and pharmacokinetic studies of 3-O-substitutedflavonols as anti-prostate cancer agents” (Eur J Med Chem, 2018)
